Reference: ChEMBL document CHEMBL1128328, “Identification of efficient pentapeptide substrates for the tyrosine kinase pp60c-src” (J Med Chem, 1995)

What was measured:
[1] = target: Proto-oncogene tyrosine-protein kinase Src (Homo sapiens) (UniProt P12931); assay: Incorporation of 32P into phosphopeptide product (1 mM) in pp60c-src phosphorylation assay
Method in brief: (§1)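 Human pp60c-src (baculovirus/SF9 recombinant, partially purified), 10 units in 40 µL; 138 mM MOPS pH 7.1, 0.64 mM MgCl2 (calculated free Mg2+ 0.44 mM), BSA 0.37 mg/mL, 200 µM [γ-32P]ATP, 20 µM ADP; peptide at 1 or 3 mM final; 30 min, 30 °C; acid molybdate quench; PEI-cellulose column, 1 M LiCl elution, Cerenkov counting; triplicate, no-peptide blank subtracted.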

[2] = target: Proto-oncogene tyrosine-protein kinase Src (Homo sapiens) (UniProt P12931); assay: Incorporation of 32P into phosphopeptide product (3 mM) in pp60c-src phosphorylation assay; method in brief: as §1
[3] = tested on: CC[C@H](C)[C@H](NC(=O)[C@H](C)NC(=O)[C@H](CC(=O)O)NC(=O)[C@H](CCC(=O)O)NC(C)=O)C(=O)N[C@@H](Cc1ccc(O)cc1)C(N)=O; assay: (§2) Maximum enzyme velocity(Vmax) of peptide phosphorylation by pp60src
Method in brief: (§3)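 Same pp60c-src reaction (pH 7.1 MOPS, 200 µM [γ-32P]ATP, 20 µM ADP, 30 min, 30 °C, PEI-cellulose/Cerenkov readout). Two peptide levels, near and ~10× estimated Km (200 µM/2 mM, 25/300 µM, or 50 µM/1 mM depending on peptide). Initial velocities in 4–6 repeats per level, minus zero-time blank. Apparent values from Cornish-Bowden direct linear plot.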

[4] = tested on: CC[C@H](C)[C@H](NC(=O)[C@H](CCC(=O)O)NC(=O)[C@H](CCC(=O)O)NC(=O)[C@H](CCC(=O)O)NC(=O)[C@H](C)N)C(=O)N[C@@H](Cc1ccc(O)cc1)C(=O)NCC(=O)N[C@@H](CCC(=O)O)C(=O)N[C@@H](Cc1ccccc1)C(=O)N[C@@H](CCC(=O)O)C(=O)N[C@@H](C)C(=O)N[C@@H](CCCCN)C(=O)N[C@@H](CCCCN)C(=O)N[C@@H](CCCCN)C(=O)N[C@@H](CCCCN)C(=O)O; assay: as §2; method in brief: as §3
[5] = tested on: CC[C@H](C)[C@H](NC(C)=O)C(=O)N[C@@H](Cc1ccc(O)cc1)C(=O)NCC(=O)N[C@@H](CCC(=O)O)C(=O)N[C@@H](Cc1ccccc1)C(N)=O; assay: as §2; method in brief: as §3
[6] = tested on: CC[C@H](C)[C@H](NC(=O)[C@H](C)NC(=O)[C@H](CC(=O)O)NC(=O)[C@H](CCC(=O)O)NC(C)=O)C(=O)N[C@@H](Cc1ccc(O)cc1)C(N)=O; assay: (§4) Michaelis-Menten (Km) constant for peptide phosphorylation by pp60src; method in brief: as §3
[7] = tested on: CC[C@H](C)[C@H](NC(=O)[C@H](CCC(=O)O)NC(=O)[C@H](CCC(=O)O)NC(=O)[C@H](CCC(=O)O)NC(=O)[C@H](C)N)C(=O)N[C@@H](Cc1ccc(O)cc1)C(=O)NCC(=O)N[C@@H](CCC(=O)O)C(=O)N[C@@H](Cc1ccccc1)C(=O)N[C@@H](CCC(=O)O)C(=O)N[C@@H](C)C(=O)N[C@@H](CCCCN)C(=O)N[C@@H](CCCCN)C(=O)N[C@@H](CCCCN)C(=O)N[C@@H](CCCCN)C(=O)O; assay: as §4; method in brief: as §3
[8] = tested on: CC[C@H](C)[C@H](NC(C)=O)C(=O)N[C@@H](Cc1ccc(O)cc1)C(=O)NCC(=O)N[C@@H](CCC(=O)O)C(=O)N[C@@H](Cc1ccccc1)C(N)=O; assay: as §4; method in brief: as §3

| Compound | CPM x1000 [1] | CPM x1000 [2] | further results |
| --- | --- | --- | --- |
| CC[C@H](C)[C@H](NC(=O)[C@H](CCC(=O)O)NC(=O)[C@H](CCC(=O)O)NC(=O)[C@H](CCC(=O)O)NC(=O)[C@H](C)N)C(=O)N[C@@H](Cc1ccc(O)cc1)C(=O)NCC(=O)N[C@@H](CCC(=O)O)C(=O)N[C@@H](Cc1ccccc1)C(=O)N[C@@H](CCC(=O)O)C(=O)N[C@@H](C)C(=O)N[C@@H](CCCCN)C(=O)N[C@@H](CCCCN)C(=O)N[C@@H](CCCCN)C(=O)N[C@@H](CCCCN)C(=O)O | 702 | – | – |
| Ac-EDAEYA-NH2 | – | 28.5 | – |
| Ac-EDAIY-NH2 | 403 | – | – |
| Ac-IYGEF-NH2 | 497 | – | – |
| H-RRLIEDAEYAARG-OH | – | 80.3 | – |
| Proto-oncogene tyrosine-protein kinase Src (Homo sapiens) (from UniProt P12931) | – | – | Vmax [3]: 1.86 µM/min/mg; Vmax [4]: 3.06 µM/min/mg; Vmax [5]: 1.02 µM/min/mg; Km [6]: 880 µM; Km [7]: 100 µM; Km [8]: 368 µM |

Further lines, with some results ahead:

| CPM x1000 [1] | CPM x1000 [2] | Compound | further results |
| --- | --- | --- | --- |
| – | 23.4 | Ac-DAEYA-NH2 | – |
| 63.5 | 89.5 | Ac-EGTYG-NH2 | – |
| – | 120 | Ac-GEGTYGV-NH2 | – |
